How the values were obtained:
[1] = system: pPRAS40, pGSK3β, pS6 in T47D cells; assay: Immunoblot of downstream AKT signaling in T47D cells; format: cell-based; conditions: 24 hours
S6K1 [2] = molecular target: T1, S6K1 (Homo sapiens, UniProt P23443); assay: Immunoblot of S6K1 degradation; format: cell-based
PKG1 = PKG1 (Homo sapiens, UniProt Q13976); assay: Z'-LYTE kinase assay, PKG1; format: biochemical
S6K1 [3] = molecular target: T1, S6K1; assay: Z'-LYTE kinase assay, S6K1; format: biochemical
[4] = system: AKT isoforms in T47D cells; assay: Immunoblot of AKT degradation in T47D cells; format: cell-based; conditions: 24-hour treatment, 250 nM
MOLT4 cells proteome = assay: TMT quantitative mass spectrometry proteomics in MOLT4 cells; format: cell-based, human; conditions: MOLT4, 250 nM, 4 hours, vs DMSO
[5] = system: Ikaros (IKZF1) and Aiolos (IKZF3); assay: Immunoblot of Ikaros and Aiolos degradation; format: cell-based; conditions: 24 hours of drug treatment
Procedure, shortened: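 Cells were seeded at 250,000/mL (T47D at 200,000/mL) in RPMI or DMEM with 10% serum, left overnight, then given test compound. They were lysed 15 min in RIPA (pH 7.5) with 0.1% SDS, phosphatase and protease inhibitors, cleared at 14,000 rpm for 10 min at 4°C, and protein-normalized. Lysates went through SDS-PAGE and nitrocellulose transfer, milk block, primary antibodies at 4°C overnight, and fluorescent secondaries 1 h RT. Imaging was on a LI-COR Odyssey.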

ZR-75-1 cells = assay: Growth rate inhibition; format: cell-based; conditions: ZR-75-1, 72-hour treatment
[6] = system: AKT in T47D and MDA-MB-468 cells; assay: Time course and washout immunoblots of AKT levels; format: cell-based
RET (V804M) = RET (V804M) (Homo sapiens, UniProt P07949, V804M); assay: LanthaScreen assay, RET; format: biochemical
Chain of RET (V804M) (P07949 29-1114 V804M): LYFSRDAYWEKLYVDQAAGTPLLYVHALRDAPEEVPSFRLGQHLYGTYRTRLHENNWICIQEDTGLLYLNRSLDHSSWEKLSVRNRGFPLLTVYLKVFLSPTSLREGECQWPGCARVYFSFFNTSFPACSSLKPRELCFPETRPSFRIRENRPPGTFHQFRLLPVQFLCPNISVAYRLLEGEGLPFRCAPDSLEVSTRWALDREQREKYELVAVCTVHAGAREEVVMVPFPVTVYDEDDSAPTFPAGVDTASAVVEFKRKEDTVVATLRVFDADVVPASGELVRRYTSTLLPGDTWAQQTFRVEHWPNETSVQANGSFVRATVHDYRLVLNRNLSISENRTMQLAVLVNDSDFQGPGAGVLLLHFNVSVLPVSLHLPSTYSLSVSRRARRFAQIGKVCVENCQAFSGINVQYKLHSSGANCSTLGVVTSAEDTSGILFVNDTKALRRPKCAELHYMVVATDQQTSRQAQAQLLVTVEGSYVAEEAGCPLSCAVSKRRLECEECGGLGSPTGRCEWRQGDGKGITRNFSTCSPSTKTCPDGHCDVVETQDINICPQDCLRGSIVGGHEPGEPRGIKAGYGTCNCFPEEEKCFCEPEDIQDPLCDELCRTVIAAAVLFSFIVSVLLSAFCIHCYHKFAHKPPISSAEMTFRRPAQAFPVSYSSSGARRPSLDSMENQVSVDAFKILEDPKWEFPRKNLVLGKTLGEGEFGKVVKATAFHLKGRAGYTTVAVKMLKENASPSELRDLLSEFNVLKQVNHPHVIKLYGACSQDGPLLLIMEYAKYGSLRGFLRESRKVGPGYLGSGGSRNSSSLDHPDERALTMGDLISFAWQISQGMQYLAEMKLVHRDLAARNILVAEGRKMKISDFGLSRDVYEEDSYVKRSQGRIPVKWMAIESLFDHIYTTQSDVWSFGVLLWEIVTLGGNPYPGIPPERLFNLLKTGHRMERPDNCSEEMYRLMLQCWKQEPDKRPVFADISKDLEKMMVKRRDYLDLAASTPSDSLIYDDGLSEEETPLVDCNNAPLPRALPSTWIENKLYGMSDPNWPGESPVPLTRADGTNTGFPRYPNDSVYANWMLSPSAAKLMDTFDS

AKT2 = AKT2 (Homo sapiens, UniProt P31751); assay: Z'-LYTE FRET-based kinase inhibition assay, AKT2; format: biochemical
Chain of AKT2 (P31751 whole entry): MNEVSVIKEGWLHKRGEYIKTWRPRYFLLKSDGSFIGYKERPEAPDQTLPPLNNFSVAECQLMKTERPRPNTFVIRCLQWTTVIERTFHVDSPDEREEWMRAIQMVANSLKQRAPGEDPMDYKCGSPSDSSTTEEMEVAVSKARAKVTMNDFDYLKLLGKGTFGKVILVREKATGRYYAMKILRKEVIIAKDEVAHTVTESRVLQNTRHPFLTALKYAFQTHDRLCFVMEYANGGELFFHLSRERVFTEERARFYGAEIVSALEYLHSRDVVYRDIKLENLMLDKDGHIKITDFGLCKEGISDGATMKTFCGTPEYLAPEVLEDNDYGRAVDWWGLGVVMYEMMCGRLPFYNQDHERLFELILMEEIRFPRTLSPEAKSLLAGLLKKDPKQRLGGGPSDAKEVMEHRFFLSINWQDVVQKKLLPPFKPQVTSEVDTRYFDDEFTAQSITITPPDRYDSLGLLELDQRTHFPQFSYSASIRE

AKT1 = AKT1 (Homo sapiens, UniProt P31749); assay: Z'-LYTE FRET-based kinase inhibition assay, AKT1; format: biochemical
Chain of AKT1 (P31749 whole entry): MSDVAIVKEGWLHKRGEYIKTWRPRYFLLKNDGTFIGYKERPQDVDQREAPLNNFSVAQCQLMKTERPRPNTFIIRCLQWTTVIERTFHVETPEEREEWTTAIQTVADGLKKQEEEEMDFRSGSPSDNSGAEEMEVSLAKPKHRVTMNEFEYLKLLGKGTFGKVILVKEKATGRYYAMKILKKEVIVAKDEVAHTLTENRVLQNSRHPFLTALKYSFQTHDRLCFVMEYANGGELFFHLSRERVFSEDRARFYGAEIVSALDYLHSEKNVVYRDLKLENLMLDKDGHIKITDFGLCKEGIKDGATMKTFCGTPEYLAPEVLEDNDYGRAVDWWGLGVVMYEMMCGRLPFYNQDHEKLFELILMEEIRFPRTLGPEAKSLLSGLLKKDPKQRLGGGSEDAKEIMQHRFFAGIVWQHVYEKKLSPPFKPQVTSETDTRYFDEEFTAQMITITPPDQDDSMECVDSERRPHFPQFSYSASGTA

AKT3 = AKT3 (Homo sapiens, UniProt Q9Y243); assay: Z'-LYTE FRET-based kinase inhibition assay, AKT3; format: biochemical
Chain of AKT3 (Q9Y243 whole entry): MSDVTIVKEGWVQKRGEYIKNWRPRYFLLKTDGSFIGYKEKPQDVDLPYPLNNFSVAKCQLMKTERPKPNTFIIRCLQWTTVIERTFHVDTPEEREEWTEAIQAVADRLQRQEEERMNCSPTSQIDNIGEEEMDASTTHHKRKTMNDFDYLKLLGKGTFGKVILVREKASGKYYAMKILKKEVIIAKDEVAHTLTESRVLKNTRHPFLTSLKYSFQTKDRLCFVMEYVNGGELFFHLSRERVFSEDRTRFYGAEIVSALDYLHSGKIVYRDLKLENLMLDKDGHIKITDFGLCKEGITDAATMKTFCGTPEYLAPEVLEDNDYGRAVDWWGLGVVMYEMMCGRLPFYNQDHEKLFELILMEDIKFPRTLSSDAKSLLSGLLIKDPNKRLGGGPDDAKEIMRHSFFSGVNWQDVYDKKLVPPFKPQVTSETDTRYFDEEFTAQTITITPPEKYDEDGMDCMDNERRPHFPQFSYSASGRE

[7] = system: MDA-MB-468 and HCC1937 cells; assay: Growth rate inhibition; format: cell-based; conditions: MDA-MB-468 and HCC1937, 72-hour treatment
[8] = system: AKT1, AKT2, AKT3 in MDA-MB-468 cells; assay: Immunoblot of AKT isoform degradation in MDA-MB-468 cells; format: cell-based
[9] = system: pPRAS40 in T47D and MDA-MB-468 cells; assay: Time course and washout immunoblots of pPRAS40; format: cell-based; conditions: for pPRAS40 levels over time: 250 nM, T47D and MDA-MB-468, continuous treatment; for pPRAS40 levels after washout: 12 hours treatment with 250 nM, then washout
[10] = system: ZR-75-1, T47D, LNCaP, and MCF-7 cells; assay: Growth rate inhibition; format: cell-based; conditions: 72-hour treatment, Figures 3A-D

T1 sequence (P23443 whole entry): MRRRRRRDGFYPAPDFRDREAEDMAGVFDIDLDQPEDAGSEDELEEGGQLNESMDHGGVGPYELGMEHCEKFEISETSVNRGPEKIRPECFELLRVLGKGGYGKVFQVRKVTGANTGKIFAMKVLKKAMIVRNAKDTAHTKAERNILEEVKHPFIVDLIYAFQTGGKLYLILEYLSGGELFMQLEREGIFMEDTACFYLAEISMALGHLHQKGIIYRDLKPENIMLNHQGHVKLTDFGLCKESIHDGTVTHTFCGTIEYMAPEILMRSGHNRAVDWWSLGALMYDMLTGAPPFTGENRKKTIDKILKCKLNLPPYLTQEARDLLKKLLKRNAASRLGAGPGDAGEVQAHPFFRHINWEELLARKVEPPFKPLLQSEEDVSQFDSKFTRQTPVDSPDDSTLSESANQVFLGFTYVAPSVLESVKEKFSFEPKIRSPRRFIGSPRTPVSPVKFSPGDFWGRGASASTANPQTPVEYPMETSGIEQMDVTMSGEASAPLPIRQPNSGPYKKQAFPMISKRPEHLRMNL
Chain of PKG1 (Q13976 whole entry): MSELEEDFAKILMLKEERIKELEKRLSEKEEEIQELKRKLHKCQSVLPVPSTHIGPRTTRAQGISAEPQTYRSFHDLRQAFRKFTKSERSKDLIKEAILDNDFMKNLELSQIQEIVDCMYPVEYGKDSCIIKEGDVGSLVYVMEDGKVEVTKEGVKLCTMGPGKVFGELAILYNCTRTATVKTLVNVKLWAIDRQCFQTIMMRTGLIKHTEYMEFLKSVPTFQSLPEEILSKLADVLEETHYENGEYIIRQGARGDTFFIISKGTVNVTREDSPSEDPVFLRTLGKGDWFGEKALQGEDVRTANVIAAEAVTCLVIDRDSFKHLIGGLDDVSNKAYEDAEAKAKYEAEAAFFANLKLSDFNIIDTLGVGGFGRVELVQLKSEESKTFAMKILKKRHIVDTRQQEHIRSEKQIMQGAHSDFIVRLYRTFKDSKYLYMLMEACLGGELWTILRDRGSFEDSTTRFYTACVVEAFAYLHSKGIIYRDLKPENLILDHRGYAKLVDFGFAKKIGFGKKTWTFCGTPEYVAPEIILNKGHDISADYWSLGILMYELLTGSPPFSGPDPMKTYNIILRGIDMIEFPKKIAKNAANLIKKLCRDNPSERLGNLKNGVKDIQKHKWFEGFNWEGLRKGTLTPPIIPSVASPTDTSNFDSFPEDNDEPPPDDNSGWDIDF

In the case of C[C@@H]1C[C@@H](O)c2ncnc(N3CCN(C(=O)[C@H](CNCCCCCCCCCCc4cccc5c4CN(C4CCC(=O)NC4=O)C5=O)c4ccc(Cl)cc4)CC3)c21 (stereo partly drawn) [INY-03-041, 3-(4-(10-(((S)-2-(4-chlorophenyl)-3-(4-((5R,7R)-7-hydroxy-5-methyl-6,7-dihydro-5H-cyclopenta[d]pyrimidin-4-yl)piperazin-1-yl)-3-oxopropyl)amino)decyl)-1-oxoisoindolin-2-yl)piperidine-2,6-dione], the “concentration that significantly reduced pPRAS40, pGSK3β, and pS6 levels” value [1] is reported as 250 nM, the “S6K1 degradation (immunoblot)” value (S6K1 [2]) is reported as “did not induce S6K1 degradation” and the IC50 (PKG1) is reported as 33.2 nM. The IC50 (S6K1 [3]) was 37.3 nM, the “AKT isoform levels after treatment” value [4] was “no detectable levels of all three AKT isoforms” and the “S6K1 and PKG1 abundance (proteomics)” value (MOLT4 cells proteome) was “no downregulation of either kinases was observed”. For the same molecule, the “change in protein abundance (proteomics)” value (MOLT4 cells proteome) was “significant downregulation of all three AKT isoforms, as well as RNF166”, the “IKZF1 and IKZF3 degradation (immunoblot)” value [5] was “weak IKZF1 and IKZF3 degradation” and the “concentration at which IKZF1 and IKZF3 degradation was seen” value [5] was no less than 500 nM. For the same molecule, the GR50 (ZR-75-1 cells) was 16 nM, the “fold increased potency compared to GDC-0068 (GR50)” value (ZR-75-1 cells) was 14 fold and the “duration of sustained destabilization of all three AKT isoforms” value ([6]; 250 nM, T47D and MDA-MB-468) was “at least 96 hours”. The “AKT levels after compound washout” value ([6]; 12 hours treatment with 250 nM, then washout) was “no detectable rebound of AKT levels for up to 96 hours”, the IC50 (RET (V804M)) was greater than 10000 nM and the IC50 (AKT2) was 6.8 nM. For the same molecule, the IC50 (AKT1) was 2 nM, the IC50 (AKT3) was 3.5 nM and the “GR50 comparison” value [7] was “no apparent differences in GR50 values between INY-03-041 and INY-03-112”. For the same molecule, the “time to partial degradation of all AKT isoforms” value ([8]; MDA-MB-468, 250 nM) was no more than 4 h, the “concentration at which diminished AKT degradation (hook effect) was observed” value ([8]; MDA-MB-468, 12-hour treatment) was no less than 500 nM and the “pPRAS40 levels over time” value [9] was “significantly reduced for up to 96 hours”. The “pPRAS40 levels after washout” value [9] was “potently suppressed levels of pPRAS40 for up to 96 hours after washout”.
For C[C@@H]1C[C@@H](O)c2ncnc(N3CCN(C(=O)[C@H](CNCCCCCCCCCCc4cccc5c4CN(C4CCC(=O)N(C)C4=O)C5=O)c4ccc(Cl)cc4)CC3)c21 (stereo partly drawn) [INY-03-112, 3-(4-(10-(((S)-2-(4-chlorophenyl)-3-(4-((5R,7R)-7-hydroxy-5-methyl-6,7-dihydro-5H-cyclopenta[d]pyrimidin-4-yl)piperazin-1-yl)-3-oxopropyl)amino)decyl)-1-oxoisoindolin-2-yl)-1-methylpiperidine-2,6-dione], the GR50 (ZR-75-1 cells) was 413 nM and the “AKT isoform degradation” value ([8]; MDA-MB-468, immunoblot) was “did not induce potent degradation of any AKT isoform”.
Nc1cccc2c1CN(C1CCC(=O)NC1=O)C2=O (centres unmarked) [lenalidomide] was tested, and the “anti-proliferative effects” value [10] was “did not have strong anti-proliferative effects”.
In the case of CC(C)NC[C@@H](C(=O)N1CCN(c2ncnc3c2[C@H](C)C[C@H]3O)CC1)c1ccc(Cl)cc1 [GDC-0068, ipatasertib, reference compound], the “dose required to observe comparable effects on pPRAS40, pGSK3β, and pS6” value ([1]; comparable to 250 nM INY-03-041) is reported as “up to 1 μM”, the GR50 (ZR-75-1 cells) is reported as 229 nM and the “pPRAS40 levels over time” value [9] is reported as “less pronounced inhibition of pPRAS40”. For the same molecule, the “pPRAS40 levels after washout” value [9] was “rebound of pPRAS40”.

Source: PMC6980747 (Cell chemical biology, 2019)
